In PubChem BioAssay one finds outcome, potentiation and activation data, which are given here for 30 molecules.

SMILES strings stand for the structures. Calls of active or inactive are those of the source.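 Rule for the calls, unless noted: active = potentiation averaged over duplicate wells exceeding buffer-only control mean by more than 3 SD; inactive = the rest.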

Assay [1] is described as follows: nonspecific flux increase, KCNQ1-free cells – parental CHO cells, counter-screen for KCNQ1 potentiator project (AID 493006;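 active = duplicate-averaged activation above buffer control mean plus 5 SD of those controls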;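 for activation: fluorescence ratio of max minus min over baseline after K+ and Tl+ depolarization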). To be noted: parental CHO-K1 cells, FluxOR thallium flux, at 10 µM; stronger effect = higher value. An outline of the steps:
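Benchmarks – buffer and R-L3 controls · Assay system – untransfected host CHO-K1 cells with FluxOR thallium dye · Measure – fluorescence change ratio scaled 0% buffer, 100% R-L3 · Technique – kinetic thallium-flux fluorescence · Timing – overnight 37 °C plating, 90 min RT dye, 20 min compound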
(In general: The purpose of a counterscreen is to sort out artefacts and off-target activity.)

Assay [2] has as its target Potassium voltage-gated channel subfamily KQT member 1 (Homo sapiens) (UniProt P51787). The assay is described as follows: enhancement of KCNQ1 channel thallium flux – FluxOR thallium flux, CHO cells, duplicates, confirmation (AID 493007).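 For outcome: cells depolarized by a potassium plus thallium sulfate stimulus after compound.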 Particulars: KCNQ1 cell line, FluxOR thallium flux fluorescence, at 10 µM; stronger effect = higher value, % of reference activator effect, buffer zero. An outline of the steps:
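Material: CHO cells stably expressing the KCNQ1 potassium channel / Times: dye 90 min then compound 20 min, both at room temperature / Detection: kinetic thallium influx fluorescence with FluxOR dye, 10 s baseline, 110 s post-stimulus / Benchmarks: buffer-only wells as 0% and R-L3 activator as 100% / Replicates: each compound tested in duplicate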

The target of assay [3] is Potassium voltage-gated channel subfamily KQT member 2 (Rattus norvegicus) (UniProt O88943). Kind of assay: KCNQ2 thallium flux enhancement – KCNQ2-CHO-K1 cells, selectivity assay for KCNQ1 potentiator project (AID 493009;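 active = mean duplicate potentiation above the buffer control mean plus 5 SD of buffer wells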;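 note: assay conditions were tuned for KCNQ1 rather than KCNQ2 modulators; signal is max minus min fluorescence divided by baseline after thallium stimulus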). To be noted: FluxOR thallium flux fluorescence, at 10 µM; stronger effect = higher value, scaled: buffer 0, activator control 100.
Sequence of Potassium voltage-gated channel subfamily KQT member 2 (Rattus norvegicus) (O88943 whole entry, looked up): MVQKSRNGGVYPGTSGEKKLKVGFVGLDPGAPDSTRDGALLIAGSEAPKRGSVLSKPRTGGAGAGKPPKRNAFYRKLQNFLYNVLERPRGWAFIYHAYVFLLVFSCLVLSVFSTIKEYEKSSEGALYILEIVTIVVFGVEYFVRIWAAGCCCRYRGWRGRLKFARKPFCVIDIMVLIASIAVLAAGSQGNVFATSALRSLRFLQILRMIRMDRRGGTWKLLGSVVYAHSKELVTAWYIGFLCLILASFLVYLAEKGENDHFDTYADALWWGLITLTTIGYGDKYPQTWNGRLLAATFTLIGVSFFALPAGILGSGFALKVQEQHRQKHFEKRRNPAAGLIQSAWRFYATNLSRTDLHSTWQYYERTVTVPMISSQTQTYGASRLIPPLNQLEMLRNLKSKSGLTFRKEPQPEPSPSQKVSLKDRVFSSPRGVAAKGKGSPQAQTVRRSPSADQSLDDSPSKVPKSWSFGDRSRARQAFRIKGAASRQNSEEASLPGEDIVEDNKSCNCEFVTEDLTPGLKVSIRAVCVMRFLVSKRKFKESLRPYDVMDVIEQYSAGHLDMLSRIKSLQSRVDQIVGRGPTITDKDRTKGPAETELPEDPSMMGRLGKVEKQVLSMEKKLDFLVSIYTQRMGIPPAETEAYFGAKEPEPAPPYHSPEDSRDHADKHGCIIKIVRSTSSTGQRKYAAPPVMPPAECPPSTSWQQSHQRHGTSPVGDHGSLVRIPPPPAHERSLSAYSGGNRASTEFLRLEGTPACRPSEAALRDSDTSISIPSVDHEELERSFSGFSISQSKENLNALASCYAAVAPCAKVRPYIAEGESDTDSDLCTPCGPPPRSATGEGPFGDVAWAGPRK
Assay [4] has as its target Potassium voltage-gated channel subfamily KQT member 1 (Homo sapiens) (UniProt P51787). Kind of assay: KCNQ1 activators by electrophysiology – IonWorks patch clamp, KCNQ1-CHO cells, orthogonal assay for KCNQ1 potentiator project, confirmation (AID 493184;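 active = current rise at least 3 SD above the untreated control mean in each of two repeat wells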). To be noted: automated patch clamp current, at 10 µM; stronger effect = higher value. Put shortly: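 Probe or stimulus: depolarizing pulse to +40 mV from -90 mV; Material: CHO cells carrying KCNQ1; Compound: one dose, 10 µM final; Signal: automated voltage clamp, amphotericin B perforated patch; Read-out basis: percent current increase versus pre-compound level; Buffer or medium: pH 7.4 external bath; Replication: duplicates.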
A general note: In patch-clamp work, channel activity is measured electrically.

Sequence of Potassium voltage-gated channel subfamily KQT member 1 (Homo sapiens) (P51787 whole entry, looked up): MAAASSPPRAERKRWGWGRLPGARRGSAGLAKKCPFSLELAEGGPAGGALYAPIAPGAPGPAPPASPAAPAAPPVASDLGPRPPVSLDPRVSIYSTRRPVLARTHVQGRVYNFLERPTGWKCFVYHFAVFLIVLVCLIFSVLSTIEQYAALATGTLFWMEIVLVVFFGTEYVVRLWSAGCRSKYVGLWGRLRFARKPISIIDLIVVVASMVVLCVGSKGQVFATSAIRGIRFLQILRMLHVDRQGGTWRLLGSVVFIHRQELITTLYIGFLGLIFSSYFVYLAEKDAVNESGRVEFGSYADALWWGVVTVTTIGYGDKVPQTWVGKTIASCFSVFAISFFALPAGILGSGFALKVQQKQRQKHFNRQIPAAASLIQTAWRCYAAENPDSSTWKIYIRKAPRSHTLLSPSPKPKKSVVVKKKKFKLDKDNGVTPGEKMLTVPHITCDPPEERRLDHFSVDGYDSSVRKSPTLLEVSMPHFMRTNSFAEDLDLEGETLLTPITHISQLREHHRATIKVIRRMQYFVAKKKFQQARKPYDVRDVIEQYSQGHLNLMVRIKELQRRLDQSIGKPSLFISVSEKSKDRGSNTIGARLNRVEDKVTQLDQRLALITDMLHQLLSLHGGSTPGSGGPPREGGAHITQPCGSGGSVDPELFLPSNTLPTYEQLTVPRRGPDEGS

Turning to `O=C(COc1ccccc1)NC(=S)N1CCc2ccccc21`, the result in assay [1], in assay [3] and in assay [4] was inactive. In assay [2], the potentiation is 20% (active).

`COC(=O)C1=C(C)Nc2nnnn2C1c1ccc(Cl)cc1Cl` (stereo not given): the outcome in assay [1], in assay [2], in assay [3] and in assay [4] was inactive.

Regarding `COc1cccc(CN(C)C(=O)c2cc(COc3ccc4ncccc4c3)on2)c1`, the outcome in assay [1], in assay [2], in assay [3] and in assay [4] was inactive.

Consider `COCCCn1c(=S)[nH]c2sc3c(c2c1=O)CCCC3`, for which the activation in assay [1] was 366% (active). In addition, the potentiation in assay [2] was 138% (active); in assay [3], 346% (active). For the same molecule, the outcome in assay [4] was inactive.

`CCC(CC)C(=O)Nc1cc([N+](=O)[O-])ccc1Cl`: the outcome in assay [1], in assay [2], in assay [3] and in assay [4] was inactive.

Regarding `COc1ccc(-c2oc3ccccc3c(=O)c2OC(C)=O)cc1`, in assay [1], the activation was 144% (active). The outcome in assay [2] and in assay [4] was inactive. The potentiation in assay [3] is 161% (active).

As to `COc1ccc(Cl)cc1NC(=O)/C=C\C(=O)O`, the outcome in assay [1], in assay [2], in assay [3] and in assay [4] was inactive.

Turning to `CC(C)(C)NC(=O)CN(C(=O)CNC(=O)c1cccs1)c1ccc2c(c1)OCCO2`, the result in assay [1], in assay [2], in assay [3] and in assay [4] was inactive.

For `OCCCCNCc1ccc(OCc2ccc(Cl)cc2Cl)cc1`, the result in assay [1], in assay [3] and in assay [4] was inactive. For the same molecule, the potentiation in assay [2] was 23.5% (active).

On to `OC1(c2ccc(Br)cc2)CCNCC1`, for which the result in assay [1], in assay [2], in assay [3] and in assay [4] was inactive.

Consider `CCCCOC(=O)c1cc(C)nc2ccc(Br)cc12`, for which the activation in assay [1] is 306% (active). Besides, the results for the potentiation in assay [2] and in assay [3] were 172% (active) and 320% (active), respectively. In addition, the outcome in assay [4] was inactive.

Consider `COc1cc(/C=C2\C(=O)N(C)C(=S)N2C)ccc1O`, for which the result in assay [1], in assay [2], in assay [3] and in assay [4] was inactive.

For `O=C(NC(=S)Nc1cccc(C(F)(F)F)c1)c1csnn1`, the activation in assay [1] is 595% (active). The potentiation was 308% (active) in assay [2] and 618% (active) in assay [3]. In assay [4], the outcome was inactive.

On to `Cc1ccc(Cc2c[nH]c(=S)s2)cc1`, for which, in assay [1], the activation is 348% (active). In addition, the potentiation is 126% (active) in assay [2] and 343% (active) in assay [3]. In assay [4], the result was inactive.

Turning to `CN(Cc1nccs1)C(=O)c1ccc(OC2CCN(Cc3ccccn3)CC2)cc1`, the result in assay [1], in assay [2], in assay [3] and in assay [4] was inactive.

Turning to `Cc1csc(N/N=C/c2ccc([N+](=O)[O-])cc2)n1`, the result in assay [1] and in assay [4] was inactive. In addition, the potentiation was 46% (active) in assay [2] and 158% (active) in assay [3].

Regarding `Oc1ccc2ccccc2c1N=Nc1nccs1`, the activation in assay [1] is 328% (active). For the same molecule, the potentiation in assay [2] was 258% (active); in assay [3], 426% (active). Besides, in assay [4], the outcome was inactive.

`COc1ccc(N2CCN(S(=O)(=O)c3ccc(OC)c(C(=O)N4CCCCC4)c3)CC2)cc1`: the result in assay [1], in assay [2], in assay [3] and in assay [4] was inactive.

For the molecule `Cc1nn(CC(=O)NC(C)c2ccccc2)c(=O)c2ccccc12` (stereo not given), the activation in assay [1] is 150% (active). Moreover, the potentiation was 85.5% (active) in assay [2] and 172% (active) in assay [3]. The outcome in assay [4] was inactive.

Consider `O=c1[nH]c(=S)[nH]c2sc3c(c12)CCCCCC3`, for which, in assay [1], the activation was 138% (active). In addition, the outcome in assay [2], in assay [3] and in assay [4] was inactive.

For the molecule `CC(C)CSC1=NSC2=NC(=O)/C(=C\c3ccccc3)C(=N)N12`, the activation in assay [1] is 198% (active). The potentiation was 58% (active) in assay [2] and 204% (active) in assay [3]. For the same molecule, in assay [4], the result was inactive.

On to `S=c1nc[nH]c2c1cnn2-c1ccccc1`, for which the activation in assay [1] was 168% (active). For the same molecule, the potentiation is 29.5% (active) in assay [2] and 222% (active) in assay [3]. Besides, the outcome in assay [4] was inactive.

Turning to `COc1cccc(C2=NOC(C(=O)NCc3cccs3)C2)c1` (stereo not given), the outcome in assay [1], in assay [2], in assay [3] and in assay [4] was inactive.

As for `Cc1cc(Br)ccc1OCC(=O)NNC(=O)c1cnccn1`, the result in assay [1], in assay [2], in assay [3] and in assay [4] was inactive.

Consider `CCCN(CCC)C(=S)NC(=O)c1ccc(Cl)cc1Cl`, for which the activation in assay [1] is 470% (active). Also, the potentiation is 204% (active) in assay [2] and 448% (active) in assay [3]. In addition, the result in assay [4] was inactive.

Take `S=c1[nH]c(-c2ccccc2)cn1/N=C/c1cccc2ccccc12`: the activation in assay [1] was 174% (active). The figures for the potentiation in assay [2] and in assay [3] were 65.5% (active) and 184% (active), respectively. For the same molecule, the result in assay [4] was inactive.

In the case of `Cc1cccc(/C=C/C(=O)c2cc(Br)ccc(=O)c2O)c1`, the activation in assay [1] was 170% (active). The potentiation is 90% (active) in assay [2] and 254% (active) in assay [3]. Besides, in assay [4], the result was inactive.

`COc1ccc(OC)c(S(=O)(=O)CC(O)CS(=O)(=O)c2ccccc2)c1` (stereo not given): the outcome in assay [1], in assay [2], in assay [3] and in assay [4] was inactive.

`COC(=O)c1ccc(NC(=S)NC(=O)c2cc(-c3ccccc3)nc3ccccc23)cc1`: the activation in assay [1] was 174% (active). Besides, the potentiation was 37% (active) in assay [2] and 178% (active) in assay [3]. Besides, the outcome in assay [4] was inactive.

Turning to `CC(C)(C)C1C/C(=C/c2ccccn2)C(=O)/C(=C/c2ccccn2)C1` (stereo not given), the result in assay [1], in assay [2], in assay [3] and in assay [4] was inactive.
